ChEMBL document CHEMBL1799977, “Discovery of MK-0952, a selective PDE4 inhibitor for the treatment of long-term memory loss and mild cognitive impairment” (Bioorg Med Chem Lett, 2010)
Calls of active or inactive are those of the source. The calls are words filed in the database; no cut-off is given here.

What was measured:
[1] = Ratio IC50 for PDE4 activity in human whole blood to IC50 for PDE4; format: tissue-based
Procedure, shortened: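 Ratio of two IC50s. The numerator is from human whole blood stimulated with LPS, read as inhibition of TNF-α release. The denominator (PDE4QT) is the mean of the IC50s on the PDE4A, B and D catalytic domains. These were expressed as GST constructs in Sf9 cells by baculovirus. Each IC50 is the average of at least two experiments.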

[2] = target: 3',5'-cyclic-AMP phosphodiesterase 4A (Homo sapiens, UniProt P27815); experiment: Inhibition of PDE4A; settings: pooled result: one value given for 3 cell lines, strains, targets or settings
Procedure, shortened: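 Catalytic domains of PDE4A, B and D expressed as GST constructs in SF9 cells (baculovirus). IC50s are averages of at least two experiments.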

Phosphodiesterase 4 = Phosphodiesterase 4 (Homo sapiens, UniProt P27815+Q08499+Q07343+Q08493); experiment: Inhibition of PDE4 activity in human whole blood assessed as inhibition of LPS-induced TNF-alpha release
[3] = (§1) Oral bioavailability in Sprague-Dawley rat at 10 mg/kg; format: ADME, organism-based; settings: Sprague-Dawley, in vivo
[4] = (§2) Half life in Sprague-Dawley rat at 10 mg/kg, po and 5 mg/kg, iv; format: ADME, organism-based; settings: Sprague-Dawley, in vivo
Rattus norvegicus [5] = experiment: as §1; format: ADME, organism-based; settings: in vivo
Rattus norvegicus [6] = experiment: as §2; format: ADME, organism-based; settings: in vivo
[7] = Drug level in rat plasma at 0.1 mg/kg, po measured 90 mins post dose; format: ADME, organism-based; parameters: dose 0.1 mg/kg, route oral
[8] = Drug level in rat brain at 0.1 mg/kg, po measured 90 mins post dose; format: ADME, organism-based; parameters: dose 0.1 mg/kg, route oral; settings: read-out: Drug uptake
[9] = Drug level in rat plasma at 0.5 mg/kg, po measured 90 mins post dose; format: ADME, organism-based; parameters: dose 0.5 mg/kg, route oral
[10] = Drug level in rat brain at 0.5 mg/kg, po measured 90 mins post dose; format: ADME, organism-based; parameters: dose 0.5 mg/kg, route oral; settings: read-out: Drug uptake
[11] = Drug level in rat plasma at 1 mg/kg, po measured 90 mins post dose; format: ADME, organism-based; parameters: dose 1 mg/kg, route oral
[12] = Drug level in rat brain at 1 mg/kg, po measured 90 mins post dose; format: ADME, organism-based; parameters: dose 1 mg/kg, route oral; settings: read-out: Drug uptake
[13] = Drug level in rat plasma at 5 mg/kg, po measured 90 mins post dose; format: ADME, organism-based; parameters: dose 5 mg/kg, route oral
[14] = Drug level in rat brain at 5 mg/kg, po measured 90 mins post dose; format: ADME, organism-based; parameters: dose 5 mg/kg, route oral; settings: read-out: Drug uptake
[15] = Drug level in rat plasma at 10 mg/kg, po measured 90 mins post dose; format: ADME, organism-based; parameters: dose 10 mg/kg, route oral
[16] = Drug level in rat brain at 10 mg/kg, po measured 90 mins post dose; format: ADME, organism-based; parameters: dose 10 mg/kg, route oral; settings: read-out: Drug uptake
Rattus norvegicus [17] = experiment: Cognitive enhancing effect in Lister rat assessed as recognition of novel object at 0.01 mg/kg, po pretreated 90 mins before sample phase by novel object recognition test; format: functional, organism-based; parameters: dose 0.01 mg/kg
Procedure, shortened: (§3)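 Novel object recognition in rats. Oral dosing in 0.5% methocel 90 min before the sample trial, which ended at 25 s of exploration or 3 min. Choice trial followed with a familiar and a novel object. d2 score = (novel − familiar)/total exploration. n = 21–24; Newman–Keuls test.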

Rattus norvegicus [18] = experiment: Cognitive enhancing effect in Lister rat assessed as recognition of novel object at 0.1 mg/kg, po pretreated 90 mins before sample phase by novel object recognition test; format: functional, organism-based; parameters: dose 0.1 mg/kg; procedure, shortened: as §3

Sequence of 3',5'-cyclic-AMP phosphodiesterase 4A (P27815 whole entry, the tested form may be a part): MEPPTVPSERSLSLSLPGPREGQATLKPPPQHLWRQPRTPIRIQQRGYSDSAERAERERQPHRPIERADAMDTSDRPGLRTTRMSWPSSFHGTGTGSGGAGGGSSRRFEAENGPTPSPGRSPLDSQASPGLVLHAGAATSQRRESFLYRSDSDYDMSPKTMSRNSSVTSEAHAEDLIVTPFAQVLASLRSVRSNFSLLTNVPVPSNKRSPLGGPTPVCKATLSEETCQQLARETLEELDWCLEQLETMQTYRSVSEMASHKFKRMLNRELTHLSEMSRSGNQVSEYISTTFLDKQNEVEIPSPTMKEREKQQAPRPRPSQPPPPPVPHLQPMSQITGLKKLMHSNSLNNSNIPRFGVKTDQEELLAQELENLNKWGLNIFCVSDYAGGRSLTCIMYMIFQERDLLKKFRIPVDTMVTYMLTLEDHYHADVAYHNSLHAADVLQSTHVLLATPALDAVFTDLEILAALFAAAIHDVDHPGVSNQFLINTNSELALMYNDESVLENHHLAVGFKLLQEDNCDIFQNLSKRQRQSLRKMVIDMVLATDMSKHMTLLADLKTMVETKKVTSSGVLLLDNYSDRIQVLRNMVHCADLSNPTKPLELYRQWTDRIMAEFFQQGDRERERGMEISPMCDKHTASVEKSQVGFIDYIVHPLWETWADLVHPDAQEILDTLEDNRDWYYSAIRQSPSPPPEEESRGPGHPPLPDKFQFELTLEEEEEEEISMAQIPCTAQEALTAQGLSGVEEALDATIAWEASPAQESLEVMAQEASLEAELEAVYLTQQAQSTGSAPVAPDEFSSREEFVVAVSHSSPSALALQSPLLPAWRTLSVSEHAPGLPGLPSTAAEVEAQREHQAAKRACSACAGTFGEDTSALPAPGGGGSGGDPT

Compound | Ratio IC50 [1] | IC50 [2] | IC50 (Phosphodiesterase 4) | bioavailability [3] | half-life [4] | also measured
O=C(NCC(F)(F)F)c1cn(-c2cccc(-c3ccc(C4CC4C(=O)O)cc3)c2)c2ncccc2c1=O (racemic) | 1080 | 0.51 nM | 510 nM | 25% | 3.2 h | 
O=C(NC1(O)CC1)c1cn(-c2cccc(-c3ccc(C4CC4C(=O)O)cc3)c2)c2ncccc2c1=O (racemic) | 376 | 17 nM | 6400 nM |  |  | 
CC(C)(CC(=O)O)c1ccc(-c2cccc(-n3cc(C(=O)NC4CC4)c(=O)c4cccnc43)c2)cc1 | 88 | 0.85 nM | 75 nM | 62% | 5.1 h | 
O=C(NC1CC1)c1cn(-c2cccc(-c3ccc(C4CC4C(=O)O)cc3)c2)c2ncccc2c1=O (racemic) [listing 1 of 2 here] |  | 0.57 nM | 300 nM |  |  | F (Rattus norvegicus [5]): 78%; t1/2 (Rattus norvegicus [6]): 1.7 h
O=C(NC1CCC1)c1cn(-c2cccc(-c3ccc(C4CC4C(=O)O)cc3)c2)c2ncccc2c1=O (racemic) | 432 | 0.52 nM | 220 nM | 20% | 2.4 h | 
O=C(NC1CC1)c1cn(-c2cccc(-c3ccc(C4CC4C(=O)O)cc3)c2)c2ncccc2c1=O (racemic) [listing 2 of 2 here] | 526 |  |  |  |  | 
O=C(NC1CC1)c1cn(-c2cccc(-c3ccccc3C3CC3C(=O)O)c2)c2ncccc2c1=O (racemic) | 282 | 4.6 nM | 1300 nM | 35% | 4.7 h | 
O=C(NC1CC1)c1cn(-c2cccc(-c3ccc([C@@H]4C[C@H]4C(=O)[O-])c(F)c3)c2)c2ncccc2c1=O.[Na+] |  |  |  |  |  | concentration at 1.5 h [7]: 590 nM; concentration at 1.5 h [8]: 12 nM; concentration at 1.5 h [9]: 1340 nM; concentration at 1.5 h [10]: 47 nM; concentration at 1.5 h [11]: 3410 nM; concentration at 1.5 h [12]: 110 nM; concentration at 1.5 h [13]: 8190 nM; concentration at 1.5 h [14]: 290 nM; concentration at 1.5 h [15]: 18800 nM; concentration at 1.5 h [16]: 590 nM
O=C(NC1CC1)c1cn(-c2cccc(-c3ccc(C4CC4C(=O)O)cc3)c2)c2ncccc2c1=O (cis isomer) [listing 1 of 2 here] | 100 |  |  |  |  | 
CC(C)(c1cc(-c2cccc(-c3ccc(C4CC4C(=O)O)cc3)c2)c2ncccc2c1)S(C)(=O)=O (single isomer, unassigned; enantiomer B) |  | 0.32 nM | 600 nM |  |  | 
CC(C)(Cc1ccc(-c2cccc(-n3cc(C(=O)NC4CC4)c(=O)c4cccnc43)c2)cc1)C(=O)O | 693 | 0.88 nM | 610 nM | 30% | 6.1 h | 
O=C(NC1CC1)c1cn(-c2cccc(-c3ccc([C@H]4C[C@@H]4C(=O)O)c(F)c3)c2)c2ncccc2c1=O | 330 | 0.46 nM | 150 nM |  |  | 
CC1(NC(=O)c2cn(-c3cccc(-c4ccc(C5CC5C(=O)O)cc4)c3)c3ncccc3c2=O)CC1 (racemic) | 482 | 0.58 nM | 280 nM | 58% | 4.1 h | 
O=C(NCC1CC1)c1cn(-c2cccc(-c3ccc(C4CC4C(=O)O)cc3)c2)c2ncccc2c1=O (racemic) | 571 | 0.35 nM | 200 nM |  |  | 
O=C(NC1CC1)c1cn(-c2cccc(-c3ccc([C@@H]4C[C@H]4C(=O)O)cc3)c2)c2ncccc2c1=O | 1000 | 1 nM | 1000 nM |  |  | 
CC(C)(C)NC(=O)c1cn(-c2cccc(-c3ccc(C4CC4C(=O)O)cc3)c2)c2ncccc2c1=O (racemic) | > 1140 | 32 nM | > 40000 nM |  |  | 
O=C(NC1CC1)c1cn(-c2cccc(-c3ccc([C@H]4C[C@@H]4C(=O)O)cc3)c2)c2ncccc2c1=O | 350 | 0.66 nM | 230 nM |  |  | 
O=C(NC1CC1)c1cn(-c2cccc(-c3cccc(C4CC4C(=O)O)c3)c2)c2ncccc2c1=O (racemic) | 203 | 0.54 nM | 110 nM | 100% | 1 h | 
CC(C)(c1cc(-c2cccc(-c3ccc(C4CC4C(=O)O)cc3)c2)c2ncccc2c1)S(C)(=O)=O (single isomer, unassigned; enantiomer A) |  | 0.54 nM | 1400 nM |  |  | 
O=C(NC1CC1)c1cn(-c2cccc(-c3ccc(C4CC4C(=O)O)cc3)c2)c2ncccc2c1=O (cis isomer) [listing 2 of 2 here] |  | 1.6 nM | 160 nM |  |  | F (Rattus norvegicus [5]): 30%; t1/2 (Rattus norvegicus [6]): 3.9 h
O=C(NC1CC1)c1cn(-c2cccc(-c3ccc([C@@H]4C[C@H]4C(=O)O)c(F)c3)c2)c2ncccc2c1=O | 1040 |  |  |  |  | Activity (Rattus norvegicus [17]): Active; Activity (Rattus norvegicus [18]): Active
O=C(NC1CC1)c1cn(-c2cccc(-c3ccc(C4CC4c4nnn[nH]4)cc3)c2)c2ncccc2c1=O (racemic) | > 9090 | 0.55 nM | > 5000 nM | 5% | 2.4 h | 
